Measured values taken from ChEMBL document CHEMBL1129032, “Synthesis and phospholipase A2 inhibitory activity of thielocin B3 derivatives” (J Med Chem, 1996).

What was measured:
[1] = target: T1, Phospholipase A2, membrane associated (Homo sapiens, UniProt P14555); assay: In vitro inhibition of human recombinant secretory Phospholipase A2 (group II).
T1 sequence (P14555 whole entry): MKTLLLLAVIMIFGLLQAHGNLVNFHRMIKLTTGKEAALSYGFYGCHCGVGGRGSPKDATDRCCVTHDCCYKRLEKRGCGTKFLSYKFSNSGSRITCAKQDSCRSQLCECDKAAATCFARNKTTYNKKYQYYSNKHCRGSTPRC
Procedure, shortened: (§1)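 PLA2 enzymes: recombinant human group I or II, or group II purified from rat platelets (single ~14 kDa band on SDS-PAGE). Substrate was 1-palmitoyl-2-[1-14C]linoleoyl-PE diluted with egg-yolk PE to 2000 dpm/nmol. Reaction started by adding enzyme, adjusted so hydrolysis stayed below 20%. Compounds in DMSO (2% final) against a DMSO control. IC50 read graphically from % inhibition vs log concentration, three independent experiments in duplicate.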

[2] = target: T2, Phospholipase A2, membrane associated (Rattus norvegicus, UniProt P14423); assay: In vitro inhibition of rat secretory Phospholipase A2 (group II).; procedure, shortened: as §1
T2 sequence (P14423 whole entry): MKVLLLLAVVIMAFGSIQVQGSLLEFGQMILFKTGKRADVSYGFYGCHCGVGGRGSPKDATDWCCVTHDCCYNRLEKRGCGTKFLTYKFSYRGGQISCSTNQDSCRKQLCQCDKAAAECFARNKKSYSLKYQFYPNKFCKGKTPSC

[3] = target: Phospholipase A2 (Homo sapiens, UniProt P04054); assay: In vitro inhibition of human recombinant secretory Phospholipase A2 (group I).; procedure, shortened: as §1
[4] = species on record: Rattus norvegicus; assay: Inhibition of A-23187 stimulated Thromboxane B2 production from rat platelets by 10 uM.; format: functional; parameters: scale not given: the % may be the effect or the level left
Procedure, shortened: (§2)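 Rat platelets from citrate-dextrose blood with PGE1 were sedimented and labelled with [3H]AA (20 µCi/mL, 2.0 h, room temperature), gel-filtered, and used at 5 × 10^8 cells/mL. Stimulation used A23187 2 µM (DMSO 0.4%) plus compound (DMSO 0.2%), stopped with 0.1 N HCl. [3H]AA and [3H]TXB2 were separated by TLC and counted. Result given as % of A23187-induced increase over DMSO control, mean ± SEM of three experiments.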

[5] = species on record: Rattus norvegicus; assay: Inhibition of A-23187 stimulated Arachidonic acid production from rat platelets by 10 uM.; format: functional; parameters: scale not given: the % may be the effect or the level left; procedure, shortened: as §2
[6] = target: T1, Phospholipase A2, membrane associated; assay: In vitro inhibition of human recombinant secretory Phospholipase A2 (group II); No inhibition.; procedure, shortened: as §1
[7] = target: T2, Phospholipase A2, membrane associated; assay: In vitro inhibition of rat secretory Phospholipase A2 (group II); No inhibition.; procedure, shortened: as §1

Sequence of Phospholipase A2 (P04054 whole entry): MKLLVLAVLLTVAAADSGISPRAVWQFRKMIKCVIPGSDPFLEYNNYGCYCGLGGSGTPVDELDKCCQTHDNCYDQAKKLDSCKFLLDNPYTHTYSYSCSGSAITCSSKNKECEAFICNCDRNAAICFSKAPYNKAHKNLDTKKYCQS

For `COc1c(C)c(OC(=O)c2c(C)c(C)c(OC(=O)CCC(=O)Oc3c(C)c(C)c(C(=O)Oc4c(C)c(C)c(C(=O)O)c(OC)c4C)c(OC)c3C)c(C)c2OC)c(C)c(C)c1C(=O)O`, the IC50 [1] was 940 nM, the IC50 [2] was 40 nM and the IC50 [3] was 60000 nM.

`COc1ccc(Sc2ccc(OC)c(C(=O)Oc3c(C)c(C)c(C(=O)Oc4c(C)c(C)c(C(=O)O)c(OC)c4C)c(OC)c3C)c2)cc1C(=O)Oc1c(C)c(C)c(C(=O)Oc2c(C)c(C)c(C(=O)O)c(OC)c2C)c(OC)c1C` gave an IC50 [1] of 130 nM, an IC50 [2] of 49 nM and an IC50 [3] of 55000 nM. The Activity [4] was 0% and the Activity [5] was 2.8%.

For `COc1c(C)c(OC)c(C(=O)Oc2c(C)c(C)c(C(=O)O)c(OC)c2C)c(C)c1Cc1c(C)c(C(=O)Oc2c(C)c(C)c(C(=O)O)c(OC)c2C)c(OC)c(C)c1OC`, the IC50 [1] was 2800 nM, the IC50 [2] was 4600 nM and the IC50 [3] was 90000 nM.

With `COc1ccc(Sc2ccc(OC)c(C(=O)Oc3c(C)c(C)c(C(=O)Oc4c(C)c(C)c(C(=O)O)c(OC)c4C)c(OC)c3C)c2)cc1C(=O)O` the IC50 [1] was 4100 nM, the IC50 [2] was 2100 nM and the IC50 [3] was 100000 nM.

For `COc1c(C)c(OC(=O)c2c(C)c(C)c(OC(=O)c3cc(=O)cc(C(=O)Oc4c(C)c(C)c(C(=O)Oc5c(C)c(C)c(C(=O)O)c(OC)c5C)c(OC)c4C)o3)c(C)c2OC)c(C)c(C)c1C(=O)O`, the IC50 [1] was 5800 nM, the IC50 [2] was 880 nM and the IC50 [3] was 100000 nM. For the same compound, the Activity [4] was 46.3% and the Activity [5] was 55.2%.

In the case of `COc1c(C)c(OC(=O)c2c(C)c(C)c(OC(=O)/C=C/C(=O)Oc3c(C)c(C)c(C(=O)Oc4c(C)c(C)c(C(=O)O)c(OC)c4C)c(OC)c3C)c(C)c2OC)c(C)c(C)c1C(=O)O`, the IC50 [1] is reported as 2200 nM, the IC50 [2] is reported as 330 nM and the IC50 [3] is reported as over 100000 nM. It also gave an Activity [4] of 65.8% and an Activity [5] of 70.7%.

`COc1c(C)c(OC(=O)c2c(C)c(C)c(OC(=O)c3cccc(C(=O)Oc4c(C)c(C)c(C(=O)Oc5c(C)c(C)c(C(=O)O)c(OC)c5C)c(OC)c4C)c3)c(C)c2OC)c(C)c(C)c1C(=O)O` was tested, and the IC50 [1] was 230 nM, the IC50 [2] was 120 nM and the IC50 [3] was over 100000 nM. For the same compound, the Activity [4] was 0.1% and the Activity [5] was 49.2%.

In the case of `COc1c(C)c(OC)c(C(=O)Oc2c(C)c(C)c(C(=O)Oc3c(C)c(C)c(C(=O)O)c(OC)c3C)c(OC)c2C)c(C)c1Cc1c(C)c(C(=O)Oc2c(C)c(C)c(C(=O)Oc3c(C)c(C)c(C(=O)O)c(OC)c3C)c(OC)c2C)c(OC)c(C)c1OC`, the IC50 [1] is reported as 190 nM, the IC50 [2] is reported as 130 nM and the IC50 [3] is reported as over 100000 nM.

For `Cc1c(O)c(Cc2c(C)c(C(=O)Oc3c(C)c(C)c(C(=O)Oc4c(C)c(C)c(C(=O)O)c(O)c4C)c(O)c3C)c(O)c(C)c2O)c(C)c(C(=O)Oc2c(C)c(C)c(C(=O)Oc3c(C)c(C)c(C(=O)O)c(O)c3C)c(O)c2C)c1O`, the IC50 [1] was 2400 nM, the IC50 [2] was 950 nM and the IC50 [3] was over 100000 nM.

`COc1c(C)c(OC(=O)c2c(C)c(C)c(OC(=O)c3c(C)c(CN[C@@H](C)c4ccccc4)c(O)c(C)c3O)c(C)c2OC)c(C)c(C)c1C(=O)O` was tested, and the IC50 [1] was 840 nM, the IC50 [2] was 360 nM and the IC50 [3] was 60000 nM.

Compound `COc1c(C)c(OC)c(C(=O)O)c(C)c1Cc1c(C)c(C(=O)Oc2c(C)c(C)c(C(=O)Oc3c(C)c(C)c(C(=O)O)c(OC)c3C)c(OC)c2C)c(OC)c(C)c1OC` has an IC50 [1] of 3000 nM, an IC50 [2] of 3000 nM and an IC50 [3] of over 100000 nM.

Work on `COc1cc(OC)c(C(=O)Oc2c(C)c(C)c(C(=O)Oc3c(C)c(C)c(C(=O)O)c(OC)c3C)c(OC)c2C)cc1Oc1cc(C)c(OC)c(C(=O)Oc2c(C)c(C)c(C(=O)Oc3c(C)c(C)c(C(=O)O)c(OC)c3C)c(OC)c2C)c1` yielded an IC50 [1] of 240 nM, an IC50 [2] of 35 nM and an IC50 [3] of 6600 nM. For the same compound, the Activity [4] was 0% and the Activity [5] was 19.7%.

Work on `COc1ccc(S(=O)(=O)c2ccc(OC)c(C(=O)Oc3c(C)c(C)c(C(=O)Oc4c(C)c(C)c(C(=O)O)c(OC)c4C)c(OC)c3C)c2)cc1C(=O)Oc1c(C)c(C)c(C(=O)Oc2c(C)c(C)c(C(=O)O)c(OC)c2C)c(OC)c1C` yielded an IC50 [1] of 69 nM, an IC50 [2] of 50 nM and an IC50 [3] of 9000 nM.

With `COc1ccc(Sc2ccc(OC)c(C(=O)Oc3c(C)c(C)c(C(=O)Oc4c(C)c(C)c(C(=O)OCOC(=O)C(C)(C)C)c(OC)c4C)c(OC)c3C)c2)cc1C(=O)Oc1c(C)c(C)c(C(=O)Oc2c(C)c(C)c(C(=O)OCOC(=O)C(C)(C)C)c(OC)c2C)c(OC)c1C` the IC50 [6] was “Not Active”, the IC50 [7] was “Not Active” and the IC50 [3] was over 100000 nM.

`COc1ccc(Oc2ccc(OC)c(C(=O)Oc3c(C)c(C)c(C(=O)Oc4c(C)c(C)c(C(=O)O)c(OC)c4C)c(OC)c3C)c2)cc1C(=O)Oc1c(C)c(C)c(C(=O)Oc2c(C)c(C)c(C(=O)O)c(OC)c2C)c(OC)c1C` showed an IC50 [1] of 100 nM, an IC50 [2] of 42 nM and an IC50 [3] of 6500 nM. The Activity [4] was 0% and the Activity [5] was 9%.

With `COc1ccc([S+]([O-])c2ccc(OC)c(C(=O)Oc3c(C)c(C)c(C(=O)Oc4c(C)c(C)c(C(=O)O)c(OC)c4C)c(OC)c3C)c2)cc1C(=O)Oc1c(C)c(C)c(C(=O)Oc2c(C)c(C)c(C(=O)O)c(OC)c2C)c(OC)c1C` the IC50 [1] was 260 nM, the IC50 [2] was 120 nM and the IC50 [3] was 11000 nM.

For `COc1ccc(Sc2ccc(OC)c(C(=O)Oc3c(C)c(C)c(C(=O)O)c(OC)c3C)c2)cc1C(=O)Oc1c(C)c(C)c(C(=O)O)c(OC)c1C`, the IC50 [1] was 4800 nM, the IC50 [2] was 2500 nM and the IC50 [3] was over 100000 nM.

Work on `COc1ccc(Oc2ccc(OC)c(C(=O)Oc3c(C)c(C)c(C(=O)O)c(OC)c3C)c2)cc1C(=O)Oc1c(C)c(C)c(C(=O)O)c(OC)c1C` yielded an IC50 [1] of 75000 nM, an IC50 [2] of 3400 nM and an IC50 [3] of over 100000 nM.

Compound `CC1=C(CC/C(C)=C/CCC2=CC[C@H](C3=CC(=O)O[C@H]3O)O[C@H]2O)C(C)(C)CCC1` [MANOALIDE] has an IC50 [1] of 1500 nM and an IC50 [2] of 2000 nM.

In the case of `CCN(CC)CCCC(C)Nc1c2ccc(Cl)cc2nc2ccc(OC)cc12` (stereo not drawn) [QUINACRINE], the IC50 [1] is reported as 76000 nM and the IC50 [2] is reported as 320000 nM.

For `COc1c(C)c(OC(=O)c2c(C)c(C)c(OC(=O)C3=C(C)[C@@](C)(O)C4(O)Oc5c(C)c(OC)c(C(=O)Oc6c(C)c(C)c(C(=O)O)c(OC)c6C)c(C)c5C[C@@]4(C)C3=O)c(C)c2OC)c(C)c(C)c1C(=O)O` (stereo partly drawn) [THIELOCIN A1], the IC50 [1] was 12000 nM, the IC50 [2] was 3.3 nM and the IC50 [3] was 135000 nM.

With `COc1c(C)c(OC(=O)c2c(C)c(C)c(OC(=O)c3c(C)cc(O)c(Cc4c(C)c(C(=O)Oc5c(C)c(C)c(C(=O)Oc6c(C)c(C)c(C(=O)O)c(OC)c6C)c(OC)c5C)c(O)c(C)c4O)c3O)c(C)c2OC)c(C)c(C)c1C(=O)O` [THIELOCIN B3] the IC50 [1] was 76 nM, the IC50 [2] was 12 nM and the IC50 [3] was 18000 nM. The Activity [4] was 43.7% and the Activity [5] was 60.3%.
